Data: ChEMBL document CHEMBL1131023, “Identification of a dihydropyridine as a potent alpha1a adrenoceptor-selective antagonist that inhibits phenylephrine-induced contraction of the human prostate” (J Med Chem, 1998)

Legend:
[1] = target: T1, Alpha-1D adrenergic receptor (Homo sapiens, UniProt P25100); assay: Binding affinity determined by displacement of [3H]prazosin from alpha-1D adrenergic receptor
T1 sequence (P25100 whole entry): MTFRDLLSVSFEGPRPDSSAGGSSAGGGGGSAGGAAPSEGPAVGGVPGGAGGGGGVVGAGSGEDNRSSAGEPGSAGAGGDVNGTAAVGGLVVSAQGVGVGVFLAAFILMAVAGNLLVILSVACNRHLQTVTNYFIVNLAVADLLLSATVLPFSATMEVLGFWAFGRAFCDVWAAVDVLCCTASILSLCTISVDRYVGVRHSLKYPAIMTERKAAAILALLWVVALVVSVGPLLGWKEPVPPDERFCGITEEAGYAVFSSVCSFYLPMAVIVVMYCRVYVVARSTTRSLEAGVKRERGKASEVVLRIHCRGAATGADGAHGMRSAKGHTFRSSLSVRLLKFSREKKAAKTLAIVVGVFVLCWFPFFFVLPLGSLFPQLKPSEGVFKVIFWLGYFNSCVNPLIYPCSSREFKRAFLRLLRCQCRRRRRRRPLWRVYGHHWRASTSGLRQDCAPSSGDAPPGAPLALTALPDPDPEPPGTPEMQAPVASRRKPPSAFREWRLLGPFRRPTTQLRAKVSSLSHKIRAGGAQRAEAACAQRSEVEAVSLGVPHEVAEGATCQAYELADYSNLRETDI
Procedure, shortened: (§1)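 Radioligand displacement binding at the cloned receptor, incubated for 30 min.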

[2] = target: T2, Alpha-1B adrenergic receptor (Homo sapiens, UniProt P35368); assay: Binding affinity determined by displacement of [3H]prazosin from alpha-1B adrenergic receptor
T2 sequence (P35368 whole entry): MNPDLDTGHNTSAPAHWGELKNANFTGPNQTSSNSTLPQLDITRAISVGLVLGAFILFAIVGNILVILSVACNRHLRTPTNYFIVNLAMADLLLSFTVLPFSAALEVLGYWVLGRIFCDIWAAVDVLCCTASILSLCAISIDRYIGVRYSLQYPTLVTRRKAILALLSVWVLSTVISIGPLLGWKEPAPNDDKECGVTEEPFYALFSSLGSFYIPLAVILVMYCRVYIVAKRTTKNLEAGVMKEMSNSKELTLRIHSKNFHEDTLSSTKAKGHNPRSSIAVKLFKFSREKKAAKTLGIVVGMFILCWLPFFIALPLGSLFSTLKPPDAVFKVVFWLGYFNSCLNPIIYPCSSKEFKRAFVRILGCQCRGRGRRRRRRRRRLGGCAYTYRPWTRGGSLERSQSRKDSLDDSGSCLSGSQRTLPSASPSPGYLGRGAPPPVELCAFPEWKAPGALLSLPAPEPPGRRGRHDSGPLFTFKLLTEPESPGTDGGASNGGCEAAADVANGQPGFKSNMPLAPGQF

[3] = target: Voltage-gated L-type calcium channel (Rattus norvegicus, UniProt P22002+Q02485+P27732); assay: Binding affinity at the L-type [Ca2+] channel from rat brain homogenate by [3H]nitrendipine displacement.; type: tissue-based
[4] = target: T3, Alpha-1A adrenergic receptor (Homo sapiens, UniProt P35348); assay: Binding affinity determined by displacement of [3H]prazosin from alpha-1A adrenergic receptor
T3 sequence (P35348 whole entry): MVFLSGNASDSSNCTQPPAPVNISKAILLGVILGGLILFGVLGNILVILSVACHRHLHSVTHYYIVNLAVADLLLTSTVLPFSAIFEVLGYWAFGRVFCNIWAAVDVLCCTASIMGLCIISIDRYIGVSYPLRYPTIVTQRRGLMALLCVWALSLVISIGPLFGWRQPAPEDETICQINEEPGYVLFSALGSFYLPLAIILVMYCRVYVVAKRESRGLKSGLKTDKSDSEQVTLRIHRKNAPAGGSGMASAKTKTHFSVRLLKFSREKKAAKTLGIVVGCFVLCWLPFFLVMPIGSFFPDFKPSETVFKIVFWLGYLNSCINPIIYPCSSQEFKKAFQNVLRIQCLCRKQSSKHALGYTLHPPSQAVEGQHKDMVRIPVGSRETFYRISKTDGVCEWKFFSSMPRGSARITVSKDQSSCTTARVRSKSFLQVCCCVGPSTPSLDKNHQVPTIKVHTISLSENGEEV

[5] = target: T4, Alpha-2B adrenergic receptor (Homo sapiens, UniProt P18089); assay: Binding affinity determined by displacement of [3H]rauwolscine from alpha-2B adrenergic receptor
T4 sequence (P18089 whole entry): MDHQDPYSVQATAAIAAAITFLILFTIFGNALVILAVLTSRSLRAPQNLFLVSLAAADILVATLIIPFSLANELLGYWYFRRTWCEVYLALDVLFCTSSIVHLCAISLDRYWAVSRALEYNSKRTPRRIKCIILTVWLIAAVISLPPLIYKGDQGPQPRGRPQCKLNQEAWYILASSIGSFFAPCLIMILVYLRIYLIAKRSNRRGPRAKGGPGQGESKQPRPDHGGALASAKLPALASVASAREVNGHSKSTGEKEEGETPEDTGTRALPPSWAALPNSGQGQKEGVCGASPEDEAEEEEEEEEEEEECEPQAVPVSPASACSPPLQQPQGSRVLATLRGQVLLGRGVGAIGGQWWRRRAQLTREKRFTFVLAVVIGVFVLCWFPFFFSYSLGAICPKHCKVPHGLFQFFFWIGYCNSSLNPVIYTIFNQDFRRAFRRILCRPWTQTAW

[6] = target: T5, Alpha-2A adrenergic receptor (Homo sapiens, UniProt P08913); assay: Binding affinity determined by displacement of [3H]rauwolscine from alpha-2A adrenergic receptor; procedure, shortened: as §1
T5 sequence (P08913 whole entry): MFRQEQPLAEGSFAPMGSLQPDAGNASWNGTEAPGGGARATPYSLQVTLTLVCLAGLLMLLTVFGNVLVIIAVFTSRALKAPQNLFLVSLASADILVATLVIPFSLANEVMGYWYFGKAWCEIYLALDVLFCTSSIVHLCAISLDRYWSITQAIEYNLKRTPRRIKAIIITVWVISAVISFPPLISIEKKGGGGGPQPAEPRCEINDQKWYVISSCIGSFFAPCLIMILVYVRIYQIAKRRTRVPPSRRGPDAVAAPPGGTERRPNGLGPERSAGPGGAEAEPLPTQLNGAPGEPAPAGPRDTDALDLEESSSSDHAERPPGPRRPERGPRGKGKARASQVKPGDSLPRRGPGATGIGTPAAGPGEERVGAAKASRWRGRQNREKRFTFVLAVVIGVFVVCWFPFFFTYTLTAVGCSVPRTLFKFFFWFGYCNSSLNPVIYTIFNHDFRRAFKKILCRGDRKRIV

[7] = target: T6, Alpha-2C adrenergic receptor (Homo sapiens, UniProt P18825); assay: Binding affinity assayed by displacement of [3H]rauwolscine from human alpha-2C adrenergic receptor; procedure, shortened: as §1
T6 sequence (P18825 whole entry): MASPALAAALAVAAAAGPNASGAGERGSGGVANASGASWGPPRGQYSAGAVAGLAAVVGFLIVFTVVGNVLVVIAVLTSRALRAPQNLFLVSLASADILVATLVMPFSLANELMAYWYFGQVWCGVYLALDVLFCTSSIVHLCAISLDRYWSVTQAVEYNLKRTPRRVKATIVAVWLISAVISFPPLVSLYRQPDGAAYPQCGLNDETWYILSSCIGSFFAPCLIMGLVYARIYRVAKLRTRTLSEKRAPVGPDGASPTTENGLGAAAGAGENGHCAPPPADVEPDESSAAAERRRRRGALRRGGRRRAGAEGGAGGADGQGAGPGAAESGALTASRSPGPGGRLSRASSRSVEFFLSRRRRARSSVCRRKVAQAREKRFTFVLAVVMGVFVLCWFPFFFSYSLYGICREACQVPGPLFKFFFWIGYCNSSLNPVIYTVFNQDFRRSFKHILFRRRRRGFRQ

## CNC(=O)C1=C(C)NC(C)=C(C(=O)NCCCN2CCC(c3ccccc3)(c3ccccc3)CC2)C1c1ccc([N+](=O)[O-])cc1 (stereo unspecified)
[1]
  Ki: 759 nM
[2]
  Ki: 490 nM
[3]
  Log Ki: < -6
[4]
  Ki: 4.47 nM
[5]
  Ki: 933 nM

## CO/C(O)=C1\C(C)=NC(C)=C(C(=O)NCCCN2CCC(c3ccccc3)(c3ccccc3)CC2)C1c1ccc([N+](=O)[O-])c(OC)c1 (stereo unspecified)
[1]
  Ki: 316 nM
[2]
  Ki: 162 nM
[6]
  Ki: 631 nM
[3]
  Log Ki: < -6
[4]
  Ki: 1.48 nM
[7]
  Ki: 398 nM
[5]
  Ki: 575 nM

## CC1=C(C(=O)O)C(c2ccc3c(c2)OCO3)C(C(=O)NCCCN2CCC(c3ccccc3)(c3ccccc3)CC2)=C(C)N1 (stereo unspecified)
[1]
  Ki: 1740 nM
[2]
  Ki: 977 nM
[6]
  Ki: 1170 nM
[4]
  Ki: 316 nM
[7]
  Ki: 776 nM
[5]
  Ki: 200 nM

## CC(C)C1=C(C(N)=O)C(c2ccc([N+](=O)[O-])cc2)C(C(=O)NCCCN2CCC(c3ccccc3)(c3ccccc3)CC2)=C(C(C)C)N1 (stereo unspecified)
[1]
  Ki: 347 nM
[4]
  Ki: 53.7 nM

## CO/C(O)=C1\C(C)=NC(C)=C(C(=O)NCCCN2CCC(c3ccccc3)(c3ccccc3)CC2)C1c1ccc(Cl)cc1 (stereo unspecified)
[1]
  Ki: 447 nM
[2]
  Ki: 123 nM
[6]
  Ki: 2140 nM
[3]
  Log Ki: < -6
[4]
  Ki: 1.78 nM
[7]
  Ki: 1000 nM
[5]
  Ki: 2290 nM

## CC1=C(C(=O)NCCCN2CCC(c3ccccc3)(c3ccccc3)CC2)C(c2ccc([N+](=O)[O-])cc2)C(C(=O)N(C)C)=C(C)N1 (stereo unspecified)
[3]
  Log Ki: < -6

## CO/C(O)=C1\C(C)=NC(C)=C(C(=O)NCCCN2CCC(c3ccccc3)(c3ccccc3)CC2)C1c1ccc(OC)cc1 (stereo unspecified)
[1]
  Ki: 490 nM
[2]
  Ki: 204 nM
[6]
  Ki: 2190 nM
[3]
  Log Ki: < -6
[4]
  Ki: 7.08 nM
[7]
  Ki: 1150 nM
[5]
  Ki: 1510 nM

## CO/C(O)=C1\C(C)=NC(C)=C(C(=O)NCCCN2CCC(c3ccccc3)(c3ccccc3)CC2)C1c1ccc(Cl)c(Cl)c1 (stereo unspecified)
[1]
  Ki: 324 nM
[2]
  Ki: 115 nM
[6]
  Ki: 912 nM
[3]
  Log Ki: < -6
[4]
  Ki: 1.86 nM
[7]
  Ki: 158 nM
[5]
  Ki: 1260 nM

## CC1=C(C#N)C(c2ccc([N+](=O)[O-])cc2)C(C(=O)NCCCN2CCC(c3ccccc3)(c3ccccc3)CC2)=C(C)N1 (stereo unspecified)
[1]
  Ki: 437 nM
[2]
  Ki: 166 nM
[6]
  Ki: 631 nM
[3]
  Log Ki: < -6
[4]
  Ki: 56.2 nM
[7]
  Ki: 479 nM
[5]
  Ki: 832 nM

## CO/C(O)=C1\C(C)=NC(C)=C(C(=O)NCCCN2CCC(c3ccccc3)CC2)C1c1ccc(Cl)c([N+](=O)[O-])c1 (stereo unspecified)
[1]
  Ki: 126 nM
[2]
  Ki: 41.7 nM
[6]
  Ki: 110 nM
[3]
  Log Ki: < -6
[4]
  Ki: 0.525 nM
[7]
  Ki: 47.9 nM
[5]
  Ki: 91.2 nM

## CO/C(O)=C1\C(C)=NC(C)=C(C(=O)N(C)CCCN2CCC(c3ccccc3)(c3ccccc3)CC2)C1c1ccc([N+](=O)[O-])cc1 (stereo unspecified)
[1]
  Ki: 501 nM
[2]
  Ki: 240 nM
[6]
  Ki: 676 nM
[3]
  Log Ki: < -6
[4]
  Ki: 20.4 nM
[7]
  Ki: 245 nM
[5]
  Ki: 490 nM

## CNC(=O)C1=C(C)NC(C)=C(C(=O)NCCCN2CCC(c3ccccc3)(c3ccccc3)CC2)C1c1ccc2c(c1)OCO2 (stereo unspecified)
[2]
  Ki: 1780 nM
[6]
  Ki: 2090 nM
[4]
  Ki: 16.2 nM
[7]
  Ki: 1020 nM
[5]
  Ki: 575 nM

## CO/C(O)=C1\C(C)=NC(C)=C(C(=O)NCCCN2CCC(c3ccccc3)(c3ccccc3)CC2)C1c1ccc(C#N)cc1 (stereo unspecified)
[1]
  Ki: 380 nM
[2]
  Ki: 151 nM
[6]
  Ki: 759 nM
[3]
  Log Ki: < -6
[4]
  Ki: 1.82 nM
[7]
  Ki: 871 nM
[5]
  Ki: 1260 nM

## CC(=O)C1=C(C)NC(C)=C(C(=O)NCCCN2CCC(c3ccccc3)(c3ccccc3)CC2)C1c1ccc([N+](=O)[O-])cc1 (stereo unspecified)
[3]
  Log Ki: < -6

## CCC1=C(C(N)=O)C(c2ccc([N+](=O)[O-])cc2)C(C(=O)NCCCN2CCC(c3ccccc3)(c3ccccc3)CC2)=C(CC)N1 (stereo unspecified)
[6]
  Ki: 355 nM

## CO/C(O)=C1\C(C)=NC(C)=C(C(=O)NCCN2CCC(c3ccccc3)(c3ccccc3)CC2)C1c1ccc([N+](=O)[O-])cc1 (stereo unspecified)
[1]
  Ki: 1150 nM
[2]
  Ki: 77.6 nM
[6]
  Ki: 447 nM
[3]
  Log Ki: < -6
[4]
  Ki: 8.71 nM
[7]
  Ki: 245 nM
[5]
  Ki: 513 nM

## CO/C(O)=C1\C(C)=NC(C)=C(C(=O)NCCCN2CCC(c3ccccc3)(c3ccccc3)CC2)C1c1ccc2ccccc2c1 (stereo unspecified)
[1]
  Ki: 741 nM
[2]
  Ki: 138 nM
[6]
  Ki: 1580 nM
[3]
  Log Ki: -6.43
[4]
  Ki: 36.3 nM
[7]
  Ki: 631 nM
[5]
  Ki: 891 nM

## CC1=C(C(N)=O)C(c2ccc([N+](=O)[O-])cc2)C(C(=O)NCCCN2CCC(c3ccccc3)(c3ccccc3)CC2)=C(C)N1 (single isomer, unassigned; (+))
[1]
  Ki: 398 nM
[5]
  Ki: 407 nM

## CC1=C(C(N)=O)C(c2ccc([N+](=O)[O-])cc2)C(C(=O)NCCCN2CCC(c3ccccc3)(c3ccccc3)CC2)=C(C)N1 (single isomer, unassigned; (-))
[1]
  Ki: 224 nM
[5]
  Ki: 282 nM

## CC1=C(C(N)=O)C(c2ccc([N+](=O)[O-])cc2)C(C(=O)NCCCN2CCC(c3ccccc3)(c3ccccc3)CC2)=C(C)N1 (stereo in doubt; 19)
[3]
  Log Ki: < -6
